The record followed here is ChEMBL document CHEMBL3611968, “Reengineered tricyclic anti-cancer agents” (Bioorg Med Chem, 2015).

In data set [1] the test system is NCI-H1650. The data set is described as follows: Cytotoxicity against human NCI-H1650 cells assessed as growth inhibition after 48 hrs by MTT assay. The conditions noted are these: NCI-H1650, 48 h. The class given is functional. The procedure, abridged: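 H1650 cells were exposed to drug for 48 h at five concentrations bracketing 1–40 μM in 10 μM steps, with MTT read-out. GI50 is given only where the data form a sigmoidal dose response.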

Data set [2] deals with NCI-H1650. The experiment in a line: Cell cycle arrest in human NCI-H1650 cells assessed as accumulation at sub-G1 phase at 1 to 40 uM by propidium iodide staining-based flow cytometric analysis. The class given is functional.
The target of data set [3] is Sodium-dependent noradrenaline transporter (Homo sapiens) (UniProt P23975). The data set is described as follows: Displacement of [3H]-nisoxetine from norepinephrine transporter (unknown origin) at 0.1 mM relative to control. The procedure, abridged: (§1)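 Competitive antagonist radioligand binding at monoamine transporters. Serotonin transporter is labelled with [³H]imipramine and norepinephrine transporter with [³H]nisoxetine. The compound was tested at three concentrations, and binding is expressed as percent inhibition of specific radioligand binding. Each value is the mean of two independent determinations.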
Sodium-dependent noradrenaline transporter (Homo sapiens), sequence (P23975 whole entry): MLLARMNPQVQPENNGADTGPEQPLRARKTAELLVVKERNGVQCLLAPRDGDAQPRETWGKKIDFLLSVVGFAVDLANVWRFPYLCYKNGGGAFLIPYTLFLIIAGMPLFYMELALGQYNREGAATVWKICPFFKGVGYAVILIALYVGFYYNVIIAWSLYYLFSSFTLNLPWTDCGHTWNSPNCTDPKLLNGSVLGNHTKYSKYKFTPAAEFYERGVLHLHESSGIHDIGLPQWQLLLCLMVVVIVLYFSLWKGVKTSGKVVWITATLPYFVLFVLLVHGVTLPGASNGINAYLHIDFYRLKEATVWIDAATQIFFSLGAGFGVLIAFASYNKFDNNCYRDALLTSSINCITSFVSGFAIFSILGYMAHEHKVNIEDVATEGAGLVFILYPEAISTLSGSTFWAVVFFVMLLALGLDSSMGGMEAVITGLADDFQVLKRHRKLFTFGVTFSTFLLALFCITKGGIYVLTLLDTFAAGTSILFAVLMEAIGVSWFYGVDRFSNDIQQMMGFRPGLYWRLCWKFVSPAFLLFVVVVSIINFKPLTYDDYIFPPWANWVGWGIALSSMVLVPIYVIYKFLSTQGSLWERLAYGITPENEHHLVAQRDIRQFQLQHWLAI

The target is the same in data set [4]. The experiment in a line: Displacement of [3H]-nisoxetine from norepinephrine transporter (unknown origin) at 1 mM relative to control. The procedure, abridged:
as §1

Data set [5] shares this target. The data set is described as follows: Displacement of [3H]-nisoxetine from norepinephrine transporter (unknown origin) at 10 mM relative to control. In short, it runs like this:
as §1

Data set [6] has as its target Sodium channel protein type 5 subunit alpha (Homo sapiens, UniProt Q14524). The experiment in a line: Inhibition of Nav1.5 channel (unknown origin) expressed in HEK293 cells at […] by patch clamp assay. The class given is cell-based.
Data set [7] has as its target Sodium-dependent dopamine transporter (Homo sapiens) (UniProt Q01959). The conditions noted are these: 1 mM.
The target is the same in data set [8]. The note with it: 10 mM.
For data set [9], the system named is NCI-H1650. The experiment in a line: Cell cycle arrest in human NCI-H1650 cells assessed as accumulation at sub-G1 phase by propidium iodide staining-based flow cytometric analysis. It is filed as functional.
The subject of data set [10] is NCI-H1650. The data set is described as follows: Cytotoxicity against human NCI-H1650 cells assessed as reduction of colony formation at 20 to 40 uM after 7 days by crystal violet staining. It is filed as functional, cell-based.
The target in data set [11] is D(1A) dopamine receptor (Homo sapiens) (UniProt P21728). The data set is described as follows: Binding affinity to dopamine D1 receptor (unknown origin) at 0.1 mM by radioligand displacement assay relative to control.
D(1A) dopamine receptor (Homo sapiens), sequence (P21728 whole entry): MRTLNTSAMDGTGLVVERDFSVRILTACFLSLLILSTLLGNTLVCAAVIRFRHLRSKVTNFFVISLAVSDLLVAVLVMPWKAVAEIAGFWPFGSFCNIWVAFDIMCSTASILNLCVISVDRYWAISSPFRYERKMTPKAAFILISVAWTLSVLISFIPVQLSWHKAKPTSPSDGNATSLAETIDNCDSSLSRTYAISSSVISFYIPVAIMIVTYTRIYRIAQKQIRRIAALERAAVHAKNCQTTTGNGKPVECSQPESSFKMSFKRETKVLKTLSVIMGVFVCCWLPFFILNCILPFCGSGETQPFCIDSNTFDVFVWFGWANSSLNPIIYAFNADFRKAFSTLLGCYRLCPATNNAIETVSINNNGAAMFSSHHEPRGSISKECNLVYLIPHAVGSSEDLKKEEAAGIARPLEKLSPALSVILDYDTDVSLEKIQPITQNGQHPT
In data set [12] the target is D(1B) dopamine receptor (Homo sapiens) (UniProt P21918). The experiment in a line: Binding affinity to dopamine D5 receptor (unknown origin) at 0.1 mM by radioligand displacement assay relative to control.
D(1B) dopamine receptor (Homo sapiens), sequence (P21918 whole entry): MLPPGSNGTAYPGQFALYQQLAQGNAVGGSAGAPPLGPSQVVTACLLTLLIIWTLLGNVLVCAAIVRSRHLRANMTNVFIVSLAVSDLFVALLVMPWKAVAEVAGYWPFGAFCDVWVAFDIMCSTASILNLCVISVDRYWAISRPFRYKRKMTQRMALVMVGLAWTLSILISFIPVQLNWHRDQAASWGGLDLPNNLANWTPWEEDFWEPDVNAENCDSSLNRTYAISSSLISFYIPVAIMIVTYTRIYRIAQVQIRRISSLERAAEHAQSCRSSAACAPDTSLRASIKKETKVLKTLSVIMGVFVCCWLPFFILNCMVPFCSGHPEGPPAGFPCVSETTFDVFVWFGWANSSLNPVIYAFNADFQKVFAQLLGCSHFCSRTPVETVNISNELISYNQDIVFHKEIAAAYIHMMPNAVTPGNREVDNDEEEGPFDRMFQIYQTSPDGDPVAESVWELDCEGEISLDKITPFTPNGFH
Data set [13] addresses D(1A) dopamine receptor (Homo sapiens) (UniProt P21728). The data set is described as follows: Binding affinity to dopamine D1 receptor (unknown origin) at 1 mM by radioligand displacement assay relative to control.
Data set [14] addresses D(2) dopamine receptor (Homo sapiens) (UniProt P14416). The experiment in a line: Binding affinity to dopamine D2 receptor (unknown origin) at 1 mM by radioligand displacement assay relative to control.
Another data set concerns Mus musculus. The data set is described as follows: Toxicity in mouse assessed as induction of lethargy at 10 mg/kg relative to control. The note with it: in vivo. It is filed as organism-based.
Data set [15] can be described thus: Initial drug concentration in mouse at 1 mg/kg, iv. It is filed as ADME, organism-based. The conditions noted are these: in vivo.
A short description of data set [16]: AUClast in mouse at 1 mg/kg, iv. The conditions noted are these: in vivo. The class given is ADME, organism-based.
The nature of data set [17]: AUCinfinity in mouse at 1 mg/kg, iv. The class given is ADME, organism-based. More on the design: dose 1 mg/kg, time infinity, route intravenous. The conditions noted are these: in vivo.
Data set [18] can be described thus: Half life in mouse at 1 mg/kg, iv. The conditions noted are these: in vivo. The class given is ADME, organism-based.
Data set [19] is described as follows: Volume of distribution at steady state in mouse at 1 mg/kg, iv. It is filed as ADME, organism-based. The note with it: in vivo, read-out: Vdss.
A short description of data set [20]: Clearance in mouse at 1 mg/kg, iv. The conditions noted are these: in vivo. It is filed as ADME, organism-based.
Data set [21] is described as follows: Tmax in mouse at 10 mg/kg, po. It is filed as ADME, organism-based. The conditions noted are these: in vivo.
A short description of data set [22]: Cmax in mouse at 10 mg/kg, po. The class given is ADME, organism-based. More on the design: dose 10 mg/kg, route oral. The conditions noted are these: in vivo.
Data set [23] in a line: AUClast in mouse at 10 mg/kg, po. It is filed as ADME, organism-based. The note with it: in vivo.
The nature of data set [24]: AUCinfinity in mouse at 10 mg/kg, po. The class given is ADME, organism-based. More on the design: dose 10 mg/kg, time infinity, route oral. The note with it: in vivo.
A short description of data set [25]: Half life in mouse at 10 mg/kg, po. The class given is ADME, organism-based. The conditions noted are these: in vivo.
Data set [26] in a line: Oral bioavailability in mouse at 10 mg/kg. It is filed as ADME, organism-based. The note with it: in vivo.
A short description of data set [27]: Tmax in mouse at 10 mg/kg, ip. It is filed as ADME, organism-based. The conditions noted are these: in vivo.
Data set [28] can be described thus: Cmax in mouse at 10 mg/kg, ip. The class given is ADME, organism-based. Details: dose 10 mg/kg, route intraperitoneal. The note with it: in vivo.
Data set [29] can be described thus: AUClast in mouse at 10 mg/kg, ip. The class given is ADME, organism-based. The conditions noted are these: in vivo.
Data set [30] is described as follows: AUCinfinity in mouse at 1 mg/kg, ip. The conditions noted are these: in vivo. Details: time infinity, route intraperitoneal. It is filed as ADME, organism-based.
Data set [31] is described as follows: Half life in mouse at 1 mg/kg, ip. The class given is ADME, organism-based. The conditions noted are these: in vivo.
A short description of data set [32]: Bioavailability in mouse at 10 mg/kg, ip. It is filed as ADME, organism-based. The conditions noted are these: in vivo.
Data set [33] has as its target RAC-alpha serine/threonine-protein kinase (Homo sapiens) (UniProt P31749). The data set is described as follows: Inhibition of AKT phosphorylation in human NCI-H1650 cells at 20 to 40 uM after 12 hrs by Western blot analysis. The class given is cell-based.
Data set [34] deals with NCI-H1650. The data set is described as follows: Inhibition of ERK phosphorylation in human NCI-H1650 cells at 20 to 40 uM after 12 hrs by Western blot analysis. It is filed as cell-based.
Data set [35] deals with D(2) dopamine receptor (Homo sapiens) (UniProt P14416). The experiment in a line: Binding affinity to dopamine D2 receptor (unknown origin) at 0.1 mM by radioligand displacement assay relative to control.
D(2) dopamine receptor (Homo sapiens), sequence (P14416 whole entry): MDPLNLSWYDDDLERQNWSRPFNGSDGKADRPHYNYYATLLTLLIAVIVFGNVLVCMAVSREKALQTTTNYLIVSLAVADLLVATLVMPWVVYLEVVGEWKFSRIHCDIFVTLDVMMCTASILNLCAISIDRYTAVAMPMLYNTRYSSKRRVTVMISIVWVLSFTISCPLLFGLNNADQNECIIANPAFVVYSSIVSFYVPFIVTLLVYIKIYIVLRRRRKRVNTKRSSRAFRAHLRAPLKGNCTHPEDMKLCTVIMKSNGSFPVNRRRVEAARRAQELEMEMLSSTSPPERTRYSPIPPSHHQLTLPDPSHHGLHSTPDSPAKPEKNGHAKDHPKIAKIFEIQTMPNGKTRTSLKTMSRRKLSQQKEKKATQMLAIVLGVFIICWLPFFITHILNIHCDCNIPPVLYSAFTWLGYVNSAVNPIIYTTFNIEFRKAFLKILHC
Data set [36] addresses D(3) dopamine receptor (Homo sapiens) (UniProt P35462). The data set is described as follows: Binding affinity to dopamine D3 receptor (unknown origin) at 0.1 mM by radioligand displacement assay relative to control.
Data set [37] concerns the target T1, D(4) dopamine receptor (Homo sapiens) (UniProt P21917).
T1 sequence (whole entry): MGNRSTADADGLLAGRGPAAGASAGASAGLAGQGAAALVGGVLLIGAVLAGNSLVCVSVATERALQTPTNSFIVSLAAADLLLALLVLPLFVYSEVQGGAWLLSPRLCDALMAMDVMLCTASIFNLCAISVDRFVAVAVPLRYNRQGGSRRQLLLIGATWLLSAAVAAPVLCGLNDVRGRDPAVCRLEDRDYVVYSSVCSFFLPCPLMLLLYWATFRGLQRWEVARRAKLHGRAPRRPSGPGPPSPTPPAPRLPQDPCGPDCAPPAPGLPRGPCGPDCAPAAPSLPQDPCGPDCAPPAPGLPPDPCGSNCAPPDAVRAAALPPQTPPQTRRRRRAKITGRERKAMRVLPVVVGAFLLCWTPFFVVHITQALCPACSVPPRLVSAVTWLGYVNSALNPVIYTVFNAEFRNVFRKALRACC
The experiment in a line: Binding affinity to dopamine D4 receptor (unknown origin) at 0.1 mM by radioligand displacement assay relative to control.

Data set [38] deals with D(3) dopamine receptor (Homo sapiens) (UniProt P35462). The data set is described as follows: Binding affinity to dopamine D3 receptor (unknown origin) at 1 mM by radioligand displacement assay relative to control.
D(3) dopamine receptor (Homo sapiens), sequence (P35462 whole entry): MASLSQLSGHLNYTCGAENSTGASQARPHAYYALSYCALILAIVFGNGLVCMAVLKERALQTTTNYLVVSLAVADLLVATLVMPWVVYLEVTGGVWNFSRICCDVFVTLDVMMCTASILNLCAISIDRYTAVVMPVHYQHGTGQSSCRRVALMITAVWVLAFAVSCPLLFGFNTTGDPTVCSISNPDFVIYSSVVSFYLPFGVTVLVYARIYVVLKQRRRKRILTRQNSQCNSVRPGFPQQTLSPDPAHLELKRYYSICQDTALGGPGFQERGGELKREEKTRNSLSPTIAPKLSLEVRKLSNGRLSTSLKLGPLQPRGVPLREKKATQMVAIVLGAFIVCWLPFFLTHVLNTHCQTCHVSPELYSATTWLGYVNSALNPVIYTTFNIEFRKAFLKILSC
For data set [39], the target named is T1, D(4) dopamine receptor (Homo sapiens). The experiment in a line: Binding affinity to dopamine D4 receptor (unknown origin) at 1 mM by radioligand displacement assay relative to control.
Data set [40] addresses D(1B) dopamine receptor (Homo sapiens) (UniProt P21918). The data set is described as follows: Binding affinity to dopamine D5 receptor (unknown origin) at 1 mM by radioligand displacement assay relative to control.

Activity calls are given as the source filed them. The calls are words filed in the database; no cut-off is given here.

Sodium-dependent dopamine transporter (Homo sapiens), sequence (Q01959 whole entry): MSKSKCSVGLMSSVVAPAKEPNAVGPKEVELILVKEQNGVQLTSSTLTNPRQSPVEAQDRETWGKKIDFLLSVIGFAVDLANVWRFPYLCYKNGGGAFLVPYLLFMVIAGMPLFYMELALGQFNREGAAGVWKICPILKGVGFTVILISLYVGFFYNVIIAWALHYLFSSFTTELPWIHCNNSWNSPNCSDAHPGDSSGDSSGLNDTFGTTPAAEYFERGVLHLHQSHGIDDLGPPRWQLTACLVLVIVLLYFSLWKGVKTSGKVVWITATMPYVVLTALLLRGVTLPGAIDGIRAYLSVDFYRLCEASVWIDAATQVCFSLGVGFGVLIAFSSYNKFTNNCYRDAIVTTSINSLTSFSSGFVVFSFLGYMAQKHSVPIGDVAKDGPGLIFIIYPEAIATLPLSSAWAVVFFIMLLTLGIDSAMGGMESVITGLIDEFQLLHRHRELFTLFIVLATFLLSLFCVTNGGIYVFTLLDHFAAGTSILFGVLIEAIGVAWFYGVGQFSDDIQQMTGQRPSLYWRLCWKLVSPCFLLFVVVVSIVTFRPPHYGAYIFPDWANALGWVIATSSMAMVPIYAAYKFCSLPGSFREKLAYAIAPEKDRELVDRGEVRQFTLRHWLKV
RAC-alpha serine/threonine-protein kinase (Homo sapiens), sequence (P31749 whole entry): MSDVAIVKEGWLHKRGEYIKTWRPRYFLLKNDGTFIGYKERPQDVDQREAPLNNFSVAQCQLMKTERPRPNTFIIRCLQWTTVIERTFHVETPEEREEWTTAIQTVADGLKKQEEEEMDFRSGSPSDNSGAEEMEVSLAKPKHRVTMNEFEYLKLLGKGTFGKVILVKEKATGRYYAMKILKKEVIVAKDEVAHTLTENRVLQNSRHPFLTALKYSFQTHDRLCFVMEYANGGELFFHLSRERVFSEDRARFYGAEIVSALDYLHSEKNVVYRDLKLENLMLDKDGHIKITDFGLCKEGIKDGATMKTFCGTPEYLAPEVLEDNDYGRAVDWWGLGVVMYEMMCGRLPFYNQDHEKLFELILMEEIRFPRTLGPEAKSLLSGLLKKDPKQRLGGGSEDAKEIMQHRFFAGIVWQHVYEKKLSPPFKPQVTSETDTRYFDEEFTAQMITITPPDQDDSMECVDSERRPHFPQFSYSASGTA

Turning to `CN(C)CCCN1c2ccccc2CCc2ccc(Cl)cc21` [CLOMIPRAMINE], the GI50 with NCI-H1650 [1] was more than 40 µM. Also, the result with NCI-H1650 [2] was Active. The inhibition in data set [3] was 5%; in [4], 90%; in data set [5], 100%; in data set [7], 14%; in data set [8], 60%. In addition, the “inhibition (INH)” value in data set [6] is “Active”.
Take `Cc1ccc(S(=O)(=O)NCCCN2c3ccccc3Sc3ccc(Cl)cc32)cc1`: the concentration for 50% growth inhibition (GI50) in the data set with NCI-H1650 [1] is more than 40 µM. The Activity entry with NCI-H1650 [9] is “Dose-dependent effect”; with Mus musculus, “Non-toxic”. The outcome in the data set with NCI-H1650 [10] was Active. For the same molecule, the inhibition was less than 5% in data set [11], less than 10% in [12], 12% in data set [13] and 14% in [14]. Besides, the C0 in data set [15] came to 2970 ng/mL. The results for the area under the curve AUC(0-t) in [16], in data set [23] and in data set [29] were 1480 ng·h/mL, 2500 ng·h/mL and 7440 ng·h/mL, respectively. The AUC(0-inf) in data set [17] stood at 1500 ng·h/mL; in data set [24], 2510 ng·h/mL; in data set [30], 7570 ng·h/mL. Further, the half-life in data set [18] was 1.36 h; in data set [25], 3.14 h; in [31], 4.35 h. Besides, the Vd in data set [19] is 0.72 L/kg. For the same molecule, the clearance in data set [20] was 11.1 mL/min/kg. The Tmax in data set [21] was 0.5 h; in data set [27], 1 h. In addition, the Cmax was determined as 834 ng/mL in data set [22] and 2250 ng/mL in data set [28]. The bioavailability in data set [26] turned out to be 16.9%; in data set [32], 50.2%.
For `CN1CCN(CCCN2c3ccccc3Sc3ccc(C(F)(F)F)cc32)CC1` [TRIFLUOPERAZINE], the GI50 in the data set with NCI-H1650 [1] turned out to be 12.2 µM. In addition, in the data set with NCI-H1650 [2], the result was Active. Besides, the inhibition result (in data set [33]; in the data set on NCI-H1650 [34]) was “Active” in each case. For the same molecule, the inhibition in data set [11] is more than 95%; in [35], more than 95%; in data set [36] it was more than 95%; in data set [37] it was 73%; in data set [12] it was 81%; in [13] it was more than 95%. Also, the inhibition in [14], in [38], in data set [39] and in data set [40] was more than 95% each time. For the same molecule, the Activity entry in the data set on Mus musculus is given as “Toxic”.
As for `COC(=O)NCCCN1c2ccccc2Sc2ccc(Cl)cc21`, the GI50 with NCI-H1650 [1] was more than 40 µM. The Activity result with NCI-H1650 [9] was “Dose-dependent effect”; in the data set on Mus musculus it was “Non-toxic”. Also, the outcome in the data set on NCI-H1650 [10] was Active. Moreover, the inhibition in [11] was less than 5%; in [35], less than 5%; in data set [36] it was less than 5%; in data set [37] it was less than 5%; in data set [12], less than 10%; in [13], 14%. In addition, the values for the inhibition in [14] and in data set [38] were 21% and 22%, respectively. This molecule also had a C0 in data set [15] of 1200 ng/mL. Moreover, the results for the AUC(0-t) in [16], in data set [23] and in data set [29] were 310 ng·h/mL, 489 ng·h/mL and 1450 ng·h/mL, respectively. Further, the figures for the AUC(0-inf) in data set [17], in [24] and in [30] were 317 ng·h/mL, 498 ng·h/mL and 1450 ng·h/mL, respectively. Further, in data set [19], the Vd came to 1.76 L/kg. For the same molecule, the clearance in [20] was 52.5 mL/min/kg. Besides, the Tmax in data set [21] is 0.5 h; in [27] it was 0.25 h. In addition, the peak concentration (Cmax) in data set [22] was found to be 349 ng/mL; in [28] it was 859 ng/mL. For the same molecule, the results for the half-life in data set [25] and in [31] were 1.19 h and 2.87 h, respectively. In addition, the figures for the bioavailability in [26] and in data set [32] were 15.8% and 46.6%, respectively.
